Measured values reported in ChEMBL document CHEMBL1165950, “Design and synthesis of new potent anticancer pyrazoles with high FLT3 kinase inhibitory selectivity” (Bioorg Med Chem, 2010).

Legend:
Assay type in all cases: functional
SF-268 = experiment: Cytotoxicity against human SF268 cells assessed as cell growth at 100 nM after 48 hrs by sulforhodamine B assay; conditions: SF-268, 48 h, read-out: Activity
MDA-MB-231 [1] = experiment: Cytotoxicity against human MDA-MB-231 cells assessed as cell growth at 0.001 uM after 48 hrs by sulforhodamine B assay; conditions: MDA-MB-231, 48 h, read-out: Activity
BT-549 [2] = experiment: Cytotoxicity against human BT549 cells assessed as cell growth at 0.001 uM after 48 hrs by sulforhodamine B assay; conditions: BT-549, 48 h, read-out: Activity
Outline: (§1)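 NCI-60 five-dose screen. Cells were grown in RPMI 1640 with 5% FBS and 2 mM L-glutamine, plated at 5000–40,000 cells/well and preincubated for 24 h. Time-zero plates were TCA-fixed. DMSO-solubilized drug was added at five concentrations (10-fold or ½-log serial dilutions) for 48 h at 37 °C, 5% CO2. Cells were TCA-fixed, stained with 0.4% SRB and read at 515 nm. Percent growth used time-zero, control and test absorbances.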

PC-3 = experiment: Cytotoxicity against human PC3 cells assessed as cell growth at 100 nM after 48 hrs by sulforhodamine B assay; conditions: PC-3, 48 h, read-out: Activity
K562 = experiment: Cytotoxicity against human K562 cells assessed as cell growth at 1 uM after 48 hrs by sulforhodamine B assay; conditions: K562, 48 h, read-out: Activity
SK-MEL-5 [3] = experiment: Cytotoxicity against human SK-MEL-5 cells assessed as cell growth at 10 uM; conditions: read-out: Activity
Outline: (§2)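 NCI-60 screen: cells grown in RPMI 1640 with 5% FBS and 2 mM L-glutamine, plated at 5000–40,000 cells/well according to doubling time, and preincubated 24 h at 37 °C, 5% CO2. The single 10 µM dose (DMSO stock) was added, then incubated 48 h. Cells were TCA-fixed and stained with 0.4% SRB, read at 515 nm, and growth % calculated against time-zero and control plates.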

OVCAR-4 [4] = experiment: Cytotoxicity against human OVCAR4 cells assessed as cell growth at 10 uM; conditions: read-out: Activity; outline: as §2
SNB-19 = experiment: Cytotoxicity against human SNB19 cells assessed as cell growth at 1 uM after 48 hrs by sulforhodamine B assay; conditions: SNB-19, 48 h, read-out: Activity
SW-620 = experiment: Cytotoxicity against human SW620 cells assessed as cell growth at 0.01 uM after 48 hrs by sulforhodamine B assay; conditions: SW-620, 48 h, read-out: Activity
SF-295 = experiment: Cytotoxicity against human SF295 cells assessed as cell growth at 0.01 uM after 48 hrs by sulforhodamine B assay; conditions: SF-295, 48 h, read-out: Activity
LOX IMVI = experiment: Cytotoxicity against human LOXIMVI cells assessed as cell growth at 0.01 uM after 48 hrs by sulforhodamine B assay; conditions: read-out: Activity
SK-MEL-2 = experiment: Cytotoxicity against human SK-MEL-2 cells assessed as cell growth at 0.01 uM after 48 hrs by sulforhodamine B assay; conditions: SK-MEL-2, 48 h, read-out: Activity
OVCAR-4 [5] = experiment: Cytotoxicity against human OVCAR4 cells assessed as cell growth at 0.01 uM after 48 hrs by sulforhodamine B assay; conditions: OVCAR-4, 48 h, read-out: Activity
OVCAR-8 = experiment: Cytotoxicity against human OVCAR8 cells assessed as cell growth at 0.01 uM after 48 hrs by sulforhodamine B assay; conditions: OVCAR-8, 48 h, read-out: Activity
NCI-H23 = experiment: Growth inhibition of human NCI-H23 cells after 48 hrs by sulforhodamine B assay; conditions: NCI-H23, 48 h
Outline: (§3)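 NCI 60-cell screen, five-dose mode. Cells grown in RPMI 1640 with 5% FBS and 2 mM L-glutamine and plated at 5000-40,000 cells/well according to doubling time. After 24 h preincubation, a Tz plate was TCA-fixed. Five concentrations (10-fold or 1/2 log dilutions) were applied for 48 h at 37 °C. SRB staining read at 515 nm. IC50 taken from [(Ti-Tz)/(C-Tz)]×100 = 50.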

SK-MEL-5 [6] = experiment: Growth inhibition of human SK-MEL-5 cells after 48 hrs by sulforhodamine B assay; conditions: SK-MEL-5, 48 h; outline: as §3
MCF7 = experiment: Cytotoxicity against human MCF7 cells assessed as cell growth at 0.01 uM after 48 hrs by sulforhodamine B assay; conditions: MCF7, 48 h, read-out: Activity
MDA-MB-468 = experiment: Cytotoxicity against human MDA-MB-468 cells assessed as cell growth at 0.01 uM after 48 hrs by sulforhodamine B assay; conditions: MDA-MB-468, 48 h, read-out: Activity
A498 = experiment: Growth inhibition of human A498 cells after 48 hrs by sulforhodamine B assay; conditions: A498, 48 h
Outline: (§4)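 NCI five-dose SRB assay in RPMI 1640 with 5% FBS and 2 mM L-glutamine. Cells were preincubated 24 h, then exposed 48 h at 37 °C to five concentrations (10-fold or half-log serial dilutions from DMSO stocks). TCA fixation, SRB staining, and absorbance at 515 nm followed. IC50 was taken where [(Ti−Tz)/(C−Tz)]×100 = 50, with Tz as time-zero cell density.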

TK-10 = experiment: Growth inhibition of human TK10 cells after 48 hrs by sulforhodamine B assay; conditions: TK-10, 48 h; outline: as §3
DU-145 = experiment: Growth inhibition of human DU145 cells after 48 hrs by sulforhodamine B assay; conditions: DU-145, 48 h; outline: as §4
[7] = Growth inhibition of human Hs 578T cells after 48 hrs by sulforhodamine B assay; outline: as §3
BT-549 [8] = experiment: Growth inhibition of human BT549 cells after 48 hrs by sulforhodamine B assay; conditions: BT-549, 48 h; outline: as §4
HL-60(TB) = experiment: Cytotoxicity against human HL-60(TB) cells assessed as cell growth at 10 uM; conditions: read-out: Activity
Outline: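 NCI 60-cell panel screen at a single concentration of 10 µM. Cells are grown in RPMI 1640 with 5% FBS and 2 mM L-glutamine and read by SRB protein staining at 515 nm. Percent growth is measured relative to time-zero and untreated controls; inhibition % is 100 minus growth %.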

MDA-MB-231 [9] = experiment: Cytotoxicity against human MDA-MB-231 cells assessed as cell growth at 1 uM after 48 hrs by sulforhodamine B assay; conditions: MDA-MB-231, 48 h, read-out: Activity
OVCAR-4 [10] = experiment: Cytotoxicity against human OVCAR4 cells assessed as cell growth at 10 uM after 48 hrs by sulforhodamine B assay; conditions: OVCAR-4, 48 h, read-out: Activity
ACHN = experiment: Cytotoxicity against human ACHN cells assessed as cell growth at 10 uM after 48 hrs by sulforhodamine B assay; conditions: read-out: Activity; outline: as §1
[11] = Cytotoxicity against human Hs 578T cells assessed as cell growth at 10 uM after 48 hrs by sulforhodamine B assay; conditions: read-out: Activity
[12] = read-out: LC50 (the source's name)

For `COc1cc(C)cc(-c2c(-c3ccnc(-c4ccc(N(C)C)cc4)c3)cnn2CC#N)c1`, which growth at 0.1 µM (SF-268) is on record?
The growth at 0.1 µM was 29%.

What about the growth at 0.001 µM (MDA-MB-231 [1]) of the same molecule?
The growth at 0.001 µM was 101%.

What about the growth at 0.001 µM (BT-549 [2]) of the same molecule?
Its growth at 0.001 µM is 93%.

And the growth at 0.1 µM (PC-3)?
The growth at 0.1 µM was 11%.

What about the growth at 1 µM (K562) of the same molecule?
Its growth at 1 µM is -5%.

And the growth at 10 µM (SK-MEL-5 [3])?
Its growth at 10 µM is -18.4%.

What about the growth at 10 µM (OVCAR-4 [4]) of the same molecule?
The growth at 10 µM was 26%.

What about the growth at 1 µM (SNB-19) of the same molecule?
The growth at 1 µM was 36%.

And the growth at 0.01 µM (SW-620)?
Its growth at 0.01 µM is 69%.

And the growth at 0.01 µM (SF-295)?
The growth at 0.01 µM was 56%.

What about the growth at 0.01 µM (LOX IMVI) of the same molecule?
The growth at 0.01 µM was 39%.

What about the growth at 0.01 µM (SK-MEL-2) of the same molecule?
Its growth at 0.01 µM is 66%.

And the growth at 0.01 µM (OVCAR-4 [5])?
The growth at 0.01 µM was 77%.

What about the growth at 0.01 µM (OVCAR-8) of the same molecule?
The growth at 0.01 µM was 28%.

What about the GI50 (NCI-H23) of the same molecule?
The GI50 was 276 nM.

What about the TGI (NCI-H23) of the same molecule?
Its TGI is over 100000 nM.

What about the CC50 (NCI-H23; [12]) of the same molecule?
Its CC50 is over 100000 nM.

And the GI50 (SK-MEL-5 [6])?
Its GI50 is 39.4 nM.

And the TGI (SK-MEL-5 [6])?
Its TGI is 309 nM.

And the CC50 (SK-MEL-5 [6]; [12])?
Its CC50 is over 100000 nM.

And the growth at 0.01 µM (MCF7)?
Its growth at 0.01 µM is 56%.

What about the growth at 0.01 µM (MDA-MB-468) of the same molecule?
The growth at 0.01 µM was -10%.

What about the GI50 (A498) of the same molecule?
The GI50 was 132 nM.

And the LC50 (A498)?
Its LC50 is over 100000 nM.

And the TGI (A498)?
Its TGI is over 100000 nM.

And the GI50 (TK-10)?
The GI50 was 636 nM.

What about the TGI (TK-10) of the same molecule?
The TGI was over 100000 nM.

And the CC50 (TK-10; [12])?
The CC50 was over 100000 nM.

What about the GI50 (DU-145) of the same molecule?
Its GI50 is 113 nM.

What about the TGI (DU-145) of the same molecule?
The TGI was 334 nM.

And the GI50 [7]?
Its GI50 is 166 nM.

What about the TGI [7] of the same molecule?
Its TGI is over 100000 nM.

And the CC50 [7, 12]?
The CC50 was over 100000 nM.

What about the GI50 (BT-549 [8]) of the same molecule?
The GI50 was 75.1 nM.

And the TGI (BT-549 [8])?
The TGI was 514 nM.

And the CC50 (BT-549 [8]; [12])?
Its CC50 is over 100000 nM.

And the growth at 10 µM (HL-60(TB))?
The growth at 10 µM was -5.87%.

And the growth at 1 µM (MDA-MB-231 [9])?
The growth at 1 µM was 17%.

What about the growth at 10 µM (OVCAR-4 [10]) of the same molecule?
Its growth at 10 µM is 25%.

What about the growth at 10 µM (ACHN) of the same molecule?
The growth at 10 µM was 16%.

What about the growth at 10 µM [11] of the same molecule?
The growth at 10 µM was 16%.
